Source: ChEMBL document CHEMBL5036319, “Discovery of Novel Benzothiazepinones as Irreversible Covalent Glycogen Synthase Kinase 3β Inhibitors for the Treatment of Acute Promyelocytic Leukemia” (J Med Chem, 2021)

Key:
[1] = Induction in caspase-mediated apoptosis in human NB4-DR1 cells assessed as necrotic cells at 25 uM incubated for 24 hrs in presence of Z-VAD-FMK by Annexin V-FITC/propidium iodide staining based flow cytometry analysis (reference value: 0.223%); type: functional
[2] = Induction in caspase-mediated apoptosis in human NB4-DR1 cells assessed as late apoptotic cells at 25 uM incubated for 24 hrs by Annexin V-FITC/propidium iodide staining based flow cytometry analysis (reference value: 1.47%); type: functional
[3] = Induction in caspase-mediated apoptosis in human NB4-DR1 cells assessed as early apoptosis cells at 50 uM incubated for 24 hrs in presence of Z-VAD-FMK by Annexin V-FITC/propidium iodide staining based flow cytometry analysis (reference value: 0.875%); type: functional
[4] = Induction in caspase-mediated apoptosis in human NB4-DR1 cells assessed as viable cells at 12.5 uM incubated for 24 hrs in presence of Z-VAD-FMK by Annexin V-FITC/propidium iodide staining based flow cytometry analysis (reference value: 96.4%); type: functional; conditions: read-out: Activity
[5] = Cytotoxicity against HUVEC assessed as cell viability at 0 to 50 uM incubated for 24 hrs by CCK-8 assay relative to control; type: cell-based; conditions: human, dose 0-50 µM, read-out: Activity
Procedure, shortened: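 HUVEC and LO2 normal cells were cultured in RPMI-1640 or DMEM with 10% FBS at 37 °C, 5% CO2, and seeded at 3 × 10^4 cells/well. They were exposed for 24 h to graded concentrations. CCK-8 incubation was 3 h at 37 °C, with A450 read and viability expressed versus untreated control. Three independent experiments, mean ± SEM.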

[6] = Induction in caspase-mediated apoptosis in human NB4-DR1 cells assessed as late apoptotic cells at 50 uM incubated for 24 hrs by Annexin V-FITC/propidium iodide staining based flow cytometry analysis (reference value: 1.47%); type: functional
[7] = Induction in caspase-mediated apoptosis in human NB4-DR1 cells assessed as necrotic cells at 12.5 uM incubated for 24 hrs in presence of Z-VAD-FMK by Annexin V-FITC/propidium iodide staining based flow cytometry analysis (reference value: 0.223%); type: functional
[8] = Induction in caspase-mediated apoptosis in human NB4-DR1 cells assessed as early apoptotic cells at 25 uM incubated for 24 hrs by Annexin V-FITC/propidium iodide staining based flow cytometry analysis (reference value: 1.43%); type: functional
[9] = target: Glycogen synthase kinase-3 alpha (Homo sapiens) (UniProt P49840); experiment: Inhibition of recombinant human GSK-3alpha at 100 uM by mobility shift assay relative to control
Glycogen synthase kinase-3 alpha (Homo sapiens), sequence (P49840 2-483 limits assumed): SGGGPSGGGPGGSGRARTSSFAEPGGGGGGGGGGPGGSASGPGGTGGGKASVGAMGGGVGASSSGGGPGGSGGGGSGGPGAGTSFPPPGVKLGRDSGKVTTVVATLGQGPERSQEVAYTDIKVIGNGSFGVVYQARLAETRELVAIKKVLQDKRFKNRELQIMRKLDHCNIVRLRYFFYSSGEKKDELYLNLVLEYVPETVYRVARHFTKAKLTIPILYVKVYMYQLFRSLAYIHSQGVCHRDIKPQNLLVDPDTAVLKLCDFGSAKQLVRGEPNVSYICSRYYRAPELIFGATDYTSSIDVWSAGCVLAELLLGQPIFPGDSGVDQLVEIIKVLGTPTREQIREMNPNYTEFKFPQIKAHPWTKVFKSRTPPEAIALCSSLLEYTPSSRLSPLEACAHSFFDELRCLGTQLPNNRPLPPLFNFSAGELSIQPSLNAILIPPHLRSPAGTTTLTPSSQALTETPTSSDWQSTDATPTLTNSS

- inhibition [9]: 87.3%
SMILES: C=CC(=O)N1C(=O)CC(c2ccc(F)cc2)Sc2ccccc21 (centres undefined)
- Activity [1]: 0.485%
- Activity [2]: 14.8%
- Activity [3]: 1.12%
- viability at 12.5 µM [4]: 96.1%
- viability at 24 h, up to 50 µM [5]: > 80%
- Activity [6]: 16.1%
- Activity [7]: 0.332%
- Activity [8]: 2.07%
